Measurements from ChEMBL document CHEMBL5107994, “Biphenyl scaffold for the design of NMDA-receptor negative modulators: molecular modeling, synthesis, and biological activity” (RSC Med Chem, 2022).
Activity calls are given as the source filed them. No cut-off for these calls is given here.

Columns and labels:
Glutamate NMDA receptor [1] = assay: Displacement of 3[H]ifenprodil from NMDA receptor in Wistar rat brain membrane incubated for 2 hrs by scintillation counting method; type: cell membranes
Outline: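 Rat hippocampal membranes prepared in HEPES/Tris pH 7.6 buffers with repeated EDTA washes, stored in liquid nitrogen. Incubated with [3H]-ifenprodil (40 nM working-solution aliquot) for 2 h at room temperature. Nonspecific binding measured with 10 μM unlabeled ifenprodil. Test compounds over 10^-8 to 10^-3 M. Filtration on polyethyleneimine-soaked GF/B filters, then scintillation counting. Each concentration run in triplicate and averaged.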

Glutamate NMDA receptor [2] = assay: Negative allosteric modulator activity at NMDA receptor in Wistar rat hippocampal CA1 neuronal membrane assessed as inhibition of NMDA and glycine induced current response by whole-cell patch clamp technique; type: cell membranes; conditions: hippocampal ca1 neurone
Outline: (§1)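 Acutely vibrodissociated CA1 pyramidal neurons from 13–18-day male Wistar rats, whole-cell recorded at –80 mV at room temperature. 100 μM NMDA + 10 μM glycine activated the receptors. Steady-state current block was measured across concentrations and fitted with the Hill equation for the concentration-inhibition relationship. At least four experiments, mean ± SD.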

[3] = biological target: T1, Glutamate NMDA receptor (Rattus norvegicus) (UniProt P35439+Q00959+Q00960+Q00961+Q62645+Q8VHN2+Q9R1M7); assay: Negative allosteric modulator activity at NMDA receptor in Wistar rat hippocampal CA1 neuronal membrane assessed as inhibition of NMDA and glycine induced current response at 30 uM by whole-cell patch clamp technique; type: cell membranes; conditions: Hippocampal CA1 neurone
Outline: (§2)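 Male Wistar rats, 13–18 d old. CA1 pyramidal neurons isolated from hippocampal slices by vibrodissociation. Whole-cell patch clamp at room temperature, holding potential –80 mV, with 70–80% series-resistance compensation. Currents evoked by 100 μM NMDA plus 10 μM glycine. Percent block of the steady-state current measured at each compound concentration. Means ± SD from at least four experiments.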

[4] = biological target: T1, Glutamate NMDA receptor (Rattus norvegicus); assay: Negative allosteric modulator activity at NMDA receptor in Wistar rat hippocampal CA1 neuronal membrane assessed as inhibition of NMDA and glycine induced current response by measuring maximum efficacy by whole-cell patch clamp technique; type: cell membranes; conditions: Hippocampal CA1 neurone, filed as negative allosteric modulator; outline: as §1
Mus musculus = assay: Antidepressant activity in ICR (CD-1) mouse assessed as decrease in immobility time at 160 mg/kg, po and measured after 1 hr by forced swim test; type: functional, organism-based
Outline: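 Adult male ICR (CD-1) mice, 20–25 g, n=10 per group, dosed orally 1 h before a one-day forced swim test. Solutions were prepared on the day. Each mouse swam 5 min in a cylinder with at least 20 cm of water at 24–26°C, with fresh water per animal, and was videotaped. Total immobility (passive floating) was compared with an […] saline/5% DMSO group by Mann-Whitney U-test.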

[5] = biological target: T1, Glutamate NMDA receptor (Rattus norvegicus); assay: Negative allosteric modulator activity at NMDA receptor in Wistar rat hippocampal CA1 neuronal membrane assessed as inhibition of NMDA and glycine induced current response at 3 uM by whole-cell patch clamp technique; type: cell membranes; conditions: Hippocampal CA1 neurone, filed as negative allosteric modulator; outline: as §2
[6] = biological target: T1, Glutamate NMDA receptor (Rattus norvegicus); assay: Negative allosteric modulator activity at NMDA receptor in Wistar rat hippocampal CA1 neuronal membrane assessed as inhibition of NMDA and glycine induced current response at 0.03 uM by whole-cell patch clamp technique; type: cell membranes; conditions: Hippocampal CA1 neurone; outline: as §2
[7] = biological target: T1, Glutamate NMDA receptor (Rattus norvegicus); assay: Negative allosteric modulator activity at NMDA receptor in Wistar rat hippocampal CA1 neuronal membrane assessed as inhibition of NMDA and glycine induced current response at 0.3 uM by whole-cell patch clamp technique; type: cell membranes; conditions: Hippocampal CA1 neurone, filed as negative allosteric modulator; outline: as §2

Row | Structure (SMILES) | IC50 (Glutamate NMDA receptor [1]) [µM] | IC50 (Glutamate NMDA receptor [2]) [µM] | Emax [4] [%] | further results
1 | OC(CNc1ccccc1)c1ccc(-c2ccccc2)cc1 (configuration not stated) | > 100 | > 30 | – | inhibition ([3]; filed as negative allosteric modulator): 42%
2 | Oc1ccc(OCC(O)c2ccc(-c3ccccc3)cc2)cc1 (configuration not stated) | > 100 | > 30 | – | inhibition [3]: 36%
3 | CS(=O)(=O)Nc1cccc(NCC(O)c2ccc(-c3ccc(Br)cc3)cc2)c1 (configuration not stated) | 1 | 0.05 | 78 | –
4 | CCNc1cccc(NCC(O)c2ccc(-c3ccccc3)cc2)c1 (configuration not stated) | > 100 | > 30 | – | inhibition [3]: 10%
5 | C[C@H]([C@@H](O)c1ccc(O)cc1)N1CCC(Cc2ccccc2)CC1 | – | – | 62 | –
6 | CNCCC(Oc1ccc(C(F)(F)F)cc1)c1ccccc1 (configuration not stated) | – | – | – | Activity (Mus musculus): Active
7 | Oc1cccc(NCC(O)c2ccc(-c3ccccc3)cc2)c1 (configuration not stated) | 4.2 | 0.45 | 72 | –
8 | OC(COc1ccccc1)c1ccc(-c2ccccc2)cc1 (configuration not stated) | > 100 | > 30 | – | inhibition [3]: 37%
9 | Oc1cccc(OCC(O)c2ccc(-c3ccccc3)cc2)c1 (configuration not stated) | 30 | 5 | 62 | –
10 | CS(=O)(=O)Nc1cccc(NCC(O)c2ccc(-c3ccccc3)cc2)c1 (configuration not stated) | 5.4 | 0.1 | 83 | inhibition [5]: 76%; inhibition [6]: 25%; inhibition [7]: 61%
11 | NC(COc1cccc(O)c1)c1ccc(-c2ccccc2)cc1 (configuration not stated) | 41 | 5 | 65 | –
